Data published in ChEMBL document CHEMBL1155470, “Colloid formation by drugs in simulated intestinal fluid” (J Med Chem, 2010).
pIC50: −log10 of the molar value. Calls of active or inactive are those of the source. The calls are words filed in the database; no cut-off is given here.

Tests used:
[1] = Colloidal aggregation in fed state simulated intestinal fluid assessed as colloid radius at 200 uM by dynamic light scattering assay in presence of 1% DMSO; format: physicochemical; settings: simulated gi fluid
Outline: (§1)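 Concentrated DMSO stocks diluted into filtered FeSSIF: blank FeSSIF plus 15 mM sodium taurocholate and 3.75 mM lecithin, dissolved at 37 °C. Final DMSO 1% unless otherwise noted. Particle size by dynamic light scattering at 826.6 nm, detector at 90°, 100% laser power. Values are averages of three or more independent measurements at room temperature.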

[2] = Colloidal aggregation in fed state simulated intestinal fluid by dynamic light scattering-based beads autocorrelation assay in presence of 1% DMSO; format: physicochemical; settings: simulated gi fluid
Outline: (§2)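 FeSSIF samples examined by DLS (826.6 nm laser, 90° detector, room temperature), comparing autocorrelation curves with blank FeSSIF. The micelle background was checked with 200 nm calibration beads diluted in FeSSIF. Drug samples were made by diluting DMSO stocks into filtered FeSSIF (15 mM taurocholate, 3.75 mM lecithin).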

[3] = Colloidal aggregation in fed state simulated intestinal fluid assessed as colloid radius at 10 uM by dynamic light scattering assay in presence of 1% DMSO; settings: simulated gi fluid
Cruzipain [4] = target: T1, Cruzipain (Trypanosoma cruzi, UniProt P25779); assay: Inhibition of Trypanosoma cruzi cruzaine preincubated for 5 mins before substrate addition by fluorescence assay in absence of Triton X-100
Cruzipain [5] = target: T1, Cruzipain; assay: Inhibition of Trypanosoma cruzi cruzaine preincubated for 5 mins before substrate addition by fluorescence assay in presence of 0.01% Triton X-100
[6] = Colloidal aggregation in fed state simulated intestinal fluid assessed as colloid radius at 450 uM by dynamic light scattering assay in presence of 1% DMSO; format: physicochemical; settings: simulated gi fluid; outline: as §1
[7] = Colloidal aggregation in fed state simulated intestinal fluid by dynamic light scattering assay in presence of 1.8% DMSO; format: physicochemical; settings: simulated gi fluid; outline: as §1
[8] = Colloidal aggregation in fed state simulated intestinal fluid at 450 uM by dynamic light scattering-based beads autocorrelation assay in presence of 1.8% DMSO; format: physicochemical; settings: simulated gi fluid; outline: as §2
[9] = Colloidal aggregation in fed state simulated intestinal fluid by dynamic light scattering assay in presence of 0.5% DMSO; format: physicochemical; settings: simulated gi fluid; outline: as §1
[10] = Colloidal aggregation in fed state simulated intestinal fluid assessed as colloid radius at 250 uM by dynamic light scattering assay in presence of 1% DMSO; format: physicochemical; settings: simulated gi fluid; outline: as §1
[11] = Colloidal aggregation in fed state simulated intestinal fluid assessed as colloid radius at 100 uM by dynamic light scattering assay in presence of 1% DMSO; format: physicochemical; settings: simulated gi fluid; outline: as §1
[12] = Colloidal aggregation in phosphate buffer at 50 uM by transmission electron microscopy in presence of 0.5% DMSO; format: physicochemical
Outline: (§3)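 Drug DMSO stocks diluted into 50 mM phosphate buffer. Samples adsorbed ~30 s onto glow-discharged formvar/carbon-coated copper grids and negatively stained with 2% ammonium molybdate. Imaged by transmission electron microscopy at 80 kV, standard magnification 25 000.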

[13] = Colloidal aggregation in fed state simulated intestinal fluid at 100 uM by transmission electron microscopy in presence of 1% DMSO; format: physicochemical; settings: simulated gi fluid
Outline: (§4)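 Drug DMSO stocks diluted into FeSSIF. Samples adsorbed ~30 s onto glow-discharged formvar/carbon-coated copper grids and negatively stained with 2% ammonium molybdate. Viewed by transmission electron microscopy at 80 kV, standard magnification 25 000, calibrated with catalase crystals and ferritin.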

[14] = Binding affinity to beta-lactamase AmpC at 200 uM after 30 mins by SDS-PAGE
Outline: (§5)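 Cosedimentation in FeSSIF, with and without 2 μg AmpC β-lactamase added per sample. Samples centrifuged at 16000g for 30 min at room temperature. Supernatant removed completely; pellets resuspended in DMSO plus 50 mM KPi pH 7.0 and run on SDS-PAGE. Protein detected by silver staining. Drug-only pellets included as background controls.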

[15] = Aggregation-based binding affinity to beta-lactamase AmpC at 200 uM in fed state simulated intestinal fluid after 30 mins by silver staining in presence of 2% DMSO; outline: as §5
[16] = Colloidal aggregation in fed state simulated intestinal fluid assessed as percent of drug in fraction after centrifugation by UV-visible spectrophotometry in presence of 3% DMSO; settings: simulated gi fluid
[17] = Colloidal aggregation in fed state simulated intestinal fluid assessed as colloid radius at 2.5 uM by dynamic light scattering assay in presence of 1% DMSO; format: physicochemical; settings: simulated gi fluid; outline: as §1
[18] = Colloidal aggregation in fed state simulated intestinal fluid assessed as colloid radius at 20 uM by dynamic light scattering assay in presence of 1% DMSO; format: physicochemical; settings: simulated gi fluid; outline: as §1
[19] = Colloidal aggregation in fed state simulated intestinal fluid assessed as colloid radius at 5 uM by dynamic light scattering assay in presence of 1% DMSO; format: physicochemical; settings: simulated gi fluid; outline: as §1
[20] = Colloidal aggregation in fed state simulated intestinal fluid assessed as colloid radius at 20 uM by dynamic light scattering assay in presence of 0.2% DMSO; format: physicochemical; settings: simulated gi fluid; outline: as §1
[21] = Colloidal aggregation in fed state simulated intestinal fluid by dynamic light scattering assay in presence of 0.2% DMSO; format: physicochemical; settings: simulated gi fluid; outline: as §1
[22] = Colloidal aggregation in fed state simulated intestinal fluid by dynamic light scattering assay in presence of 0.75% DMSO; format: physicochemical; settings: simulated gi fluid; outline: as §1
[23] = Colloidal aggregation in fed state simulated intestinal fluid assessed as colloid radius at 150 uM by dynamic light scattering assay in presence of 0.75% DMSO; format: physicochemical; settings: simulated gi fluid; outline: as §1
[24] = Colloidal aggregation in phosphate buffer at 100 uM by transmission electron microscopy in presence of 0.2% DMSO; format: physicochemical; outline: as §3
[25] = Colloidal aggregation in fed state simulated intestinal fluid at 200 uM by transmission electron microscopy in presence of 1% DMSO; format: physicochemical; settings: simulated gi fluid; outline: as §4

T1 sequence (P25779 whole entry): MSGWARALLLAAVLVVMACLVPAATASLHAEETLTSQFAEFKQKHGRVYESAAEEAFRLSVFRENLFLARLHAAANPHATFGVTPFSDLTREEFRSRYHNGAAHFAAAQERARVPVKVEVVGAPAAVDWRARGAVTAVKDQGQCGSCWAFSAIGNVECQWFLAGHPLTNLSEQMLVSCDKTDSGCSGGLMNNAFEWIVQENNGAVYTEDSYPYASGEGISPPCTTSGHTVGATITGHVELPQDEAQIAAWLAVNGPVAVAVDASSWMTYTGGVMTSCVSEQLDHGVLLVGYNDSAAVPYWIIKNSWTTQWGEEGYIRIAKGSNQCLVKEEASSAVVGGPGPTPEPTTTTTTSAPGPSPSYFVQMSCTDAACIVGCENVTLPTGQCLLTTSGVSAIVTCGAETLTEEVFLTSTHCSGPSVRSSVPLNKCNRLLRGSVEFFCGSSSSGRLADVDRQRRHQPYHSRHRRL

Cc1cc(C#N)cc(C)c1Oc1nc(Nc2ccc(C#N)cc2)nc(N)c1Br [ETRAVIRINE]
Activity [1]: 373.3 nm | Activity [2]: Active | Activity [3]: 323.2 nm | pIC50 (Cruzipain [4]): 5.40 | pIC50 (Cruzipain [5]): < 3.70

CC(C)OC(=O)C(C)(C)Oc1ccc(C(=O)c2ccc(Cl)cc2)cc1 [FENOFIBRATE]
Activity [6]: 113.8 nm | Activity [7]: 450 µM | Activity [8]: Active | Activity [3]: 129 nm | pIC50 (Cruzipain [4]): 4.21 | pIC50 (Cruzipain [5]): < 3.30

COc1cc2ncnc(Nc3ccc(F)c(Cl)c3)c2cc1OCCCN1CCOCC1 [GEFITINIB]
Activity [9]: 250 µM | Activity [10]: 160.1 nm | pIC50 (Cruzipain [4]): 4.06 | pIC50 (Cruzipain [5]): 3.83

Cc1ccc(NC(=O)c2ccc(CN3CCN(C)CC3)cc2)cc1Nc1nccc(-c2cccnc2)n1 [IMATINIB]
Activity [11]: 118.4 nm | pIC50 (Cruzipain [4]): 3.68 | pIC50 (Cruzipain [5]): 3.53

CCC(C)n1ncn(-c2ccc(N3CCN(c4ccc(OCC5COC(Cn6cncn6)(c6ccc(Cl)cc6Cl)O5)cc4)CC3)cc2)c1=O (configuration not stated) [ITRACONAZOLE]
Activity [12]: Active | Activity [13]: Active | Activity [14]: inactive | Activity [15]: Active | Percent of drug in fraction [16]: 6.9% | Activity [17]: 138.1 nm | Activity [2]: Active | pIC50 (Cruzipain [4]): 5.52 | pIC50 (Cruzipain [5]): < 3.70 | Activity [18]: 64.5 nm

COC(=O)C1=C(C)NC(C)=C(C(=O)OCCN2CCN(C(c3ccccc3)c3ccccc3)CC2)C1c1cccc([N+](=O)[O-])c1 (configuration not stated) [MANIDIPINE 6300]
Activity [17]: 125.6 nm | pIC50 (Cruzipain [4]): 5.22 | pIC50 (Cruzipain [5]): < 4.00

Cc1cccc(CN2CCN(C(c3ccccc3)c3ccc(Cl)cc3)CC2)c1.Cl (configuration not stated) [MECLIZINE DIHCL]
pIC50 (Cruzipain [4]): 3.89 | pIC50 (Cruzipain [5]): < 3.60 | Activity [19]: 133.3 nm

CC(C)=CCC/C(C)=C/CC/C(C)=C/CC/C(C)=C/CC1=C(C)C(=O)c2ccccc2C1=O [MENATETRENONE]
Activity [20]: 36.8 nm | Activity [21]: 20 µM | Activity [2]: Active | pIC50 (Cruzipain [4]): 4.74 | pIC50 (Cruzipain [5]): < 3.70 | Activity [19]: 72.5 nm

CN(C)c1ccc2nc3ccc(N(C)C)cc3[s+]c2c1.[Cl-] [METHYLENE BLUE ANHYDROUS]
Activity [22]: 150 µM | Activity [23]: 52.6 nm | Activity [24]: Active | Activity [25]: Active | Activity [2]: Active | Activity [18]: 95.9 nm

O=C(c1ccc(OCCN2CCCCC2)cc1)c1c(-c2ccc(O)cc2)sc2cc(O)ccc12 [RALOXIFENE]
pIC50 (Cruzipain [4]): 4.48 | pIC50 (Cruzipain [5]): 3.89 | Activity [18]: 192.2 nm

CSc1nc2cc(Cl)c(Oc3cccc(Cl)c3Cl)cc2[nH]1 [TRICLABENDAZOLE]
Activity [3]: 93 nm | pIC50 (Cruzipain [4]): 4.82 | pIC50 (Cruzipain [5]): < 3.70
